Experimental data taken from ChEMBL document CHEMBL3616459, “Antimicrobial peptides with potential for biofilm eradication: synthesis and structure activity relationship studies of battacin peptides” (J Med Chem, 2015).
The source made the active and inactive calls. The rule behind the calls is not given here. Non-standard residues stand in square brackets, D forms with d. Residues, ends and D or L forms follow the SMILES beside them. ξ: configuration not given here. *: point of attachment. Hexanoyl(4ξ-Me) = CCC(C)CCC(=O)*; dDab = NCC[C@@H](N)C(=O)O; Dab = NCC[C@H](N)C(=O)O

Tests used:
Escherichia coli = experiment: Antimicrobial activity against Escherichia coli assessed as complete cell lysis at 2 times MIC measured after 24 hrs by scanning electron microscopy; assay type: functional, organism-based
Summary of the method: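 Bacteria grown to OD600 0.3 in LB on glass slides for 24 h, then washed with 10 mM sodium phosphate pH 7.4. Treated 20 min with peptide in LB at twice the upper limit of its MIC, washed, and fixed in 4% glutaraldehyde 1 h. Dehydrated through graded ethanol, dried at 60 °C, platinum coated, and imaged by SEM at 10 kV.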

Pseudomonas syringae [1] = experiment: Bactericidal activity against Pseudomonas syringae pv. actinidiae 16027 at 20 times MIC up to 1 hr by time-kill assay; assay type: functional, organism-based
Summary of the method: (§1)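 Time-kill assay. Overnight culture diluted in LB to mid-log phase, 10^5–10^8 CFU/mL; 100 μL added to 10 mL peptide in LB at 1×, 2×, 4× and 20× MIC. Incubated with shaking at 100 rpm, at 28 °C (Ea1501, Psa) or 37 °C (E. coli, P. aeruginosa, S. aureus). Samples at 0, 0.5, 1, 3, 6, 9 and 24 h serially diluted in 0.9% saline and plated; colonies counted after 24 h. Run in duplicate. Bactericidal means ≥2-log10 CFU/mL drop versus the no-antibiotic control.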

Pseudomonas aeruginosa [2] = experiment: Bactericidal activity against Pseudomonas aeruginosa assessed as reduction in bacterial count at 2 to 4 times MIC after 24 hrs by time-kill assay relative to control; assay type: functional; summary of the method: as §1
Pseudomonas aeruginosa [3] = experiment: Antimicrobial activity against Pseudomonas aeruginosa assessed as outer membrane permeability at 0.5 to 100 uM measured after 1 min by N-phenylnaphthylamine uptake assay; assay type: functional, organism-based
Summary of the method: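 Cells grown overnight in LB at 37 °C, then regrown to OD600 0.5, washed thrice and resuspended to OD600 0.5 in 10 mM phosphate buffer pH 7.0. Peptide (30 μL, 0.5–100 μM) added to 2.94 mL suspension, with NPN at 10 μM final. Fluorescence read at ex 350/em 420 nm, triplicate readings averaged.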

[4] = tested on: Pseudomonas syringae pv. actinidiae; experiment: Antimicrobial activity against Pseudomonas syringae pv. actinidiae 16027 preformed biofilms at 5 to 10 uM after 24 hrs; assay type: functional
Summary of the method: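 Psa16027 biofilms formed 48 h without peptide, then washed. 100 μL of peptide (1, 5 or 50 μM) in LB, or LB alone, added and incubated a further 24 h at 28 °C. Crystal violet staining followed, with A560 estimation of biofilm mass and microscopy.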

Pseudomonas syringae [5] = experiment: Bactericidal activity against Pseudomonas syringae pv. actinidiae 16027 at 1 to 20 times MIC after 24 hrs by time-kill assay; assay type: functional, organism-based; summary of the method: as §1
Pseudomonas aeruginosa [6] = experiment: Antimicrobial activity against Pseudomonas aeruginosa preformed biofilms at 10 to 50 uM after 48 hrs; assay type: functional, organism-based
Summary of the method: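 Biofilms preformed 48 h without peptide, then washed. Peptide at 10, 50 or 100 μM in LB added and incubated a further 24 h at 37 °C. Live/dead BacLight staining on coverslips, then fluorescence microscopy at 1000×.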

Pseudomonas syringae [7] = experiment: Bactericidal activity against Pseudomonas syringae pv. actinidiae 16027 at 1 to 2 times MIC after 9 hrs by time-kill assay; assay type: functional, organism-based; summary of the method: as §1
Pseudomonas aeruginosa [8] = experiment: Antimicrobial activity against Pseudomonas aeruginosa assessed as complete cell lysis at 2 times MIC […]; assay type: functional, organism-based
Erwinia amylovora = experiment: Bactericidal activity against Erwinia amylovora 1501 at MIC […] by time-kill assay; assay type: functional, organism-based
Pseudomonas aeruginosa [9] = experiment: Bactericidal activity against Pseudomonas aeruginosa at 20 times MIC after 9 hrs by time-kill assay relative to control; assay type: functional, organism-based; summary of the method: as §1

`CCC(C)CCC(=O)N[C@H](CCN)C(=O)N[C@@H](CCN)C(=O)N[C@@H](CCN)C(=O)N[C@@H](CC(C)C)C(=O)N[C@H](Cc1ccccc1)C(=O)N[C@@H](CCN)C(=O)N[C@@H](CCN)C(=O)N[C@@H](CC(C)C)C(N)=O` (stereo partly drawn) ({Hexanoyl(4ξ-Me)}-[dDab][Dab][Dab]L[dF][Dab][Dab]L-NH2) was tested, and the Activity (Escherichia coli) was “Active”, the Activity (Pseudomonas syringae [1]) was “Active” and the Activity (Pseudomonas aeruginosa [2]) was over 2 deltalog10CFU/ml. For the same compound, the Activity (Pseudomonas aeruginosa [3]) was “Active”, the Activity [4] was “Active” and the Activity (Pseudomonas syringae [5]) was “inactive”. For the same compound, the Activity (Pseudomonas aeruginosa [6]) was “Active”, the Activity (Pseudomonas syringae [7]) was “Active” and the Activity (Pseudomonas aeruginosa [8]) was “Active”. The Activity (Erwinia amylovora) was “inactive” and the Activity (Pseudomonas aeruginosa [9]) was “Active”.
